Assay outcomes as filed in PubChem BioAssay.
ABHD5 PLIN5 PPI: ABHD5-PLIN5 protein interaction inhibition. Q00G26+Q8WTS1. Split G. princeps luciferase complementation, luminescence, 4 h. inhibition, % at 4 µM. 0.78% of 360,000 active. AID 602281;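 active means inhibition above the mean inhibition across every tested compound plus 3 SD, cut at about 22% in these data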;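 further: 0% = DMSO only wells and the 100% control is not disclosed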
Beta2AR agonist: human beta-2 adrenergic receptor agonism by FAP | AID 504454 | Am2.2-beta2AR cells, FAP receptor internalization, flow cytometry | P07550 | response, % (no concentration beside the values) | 0.43% of 340,000 active;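 active means response above a set limit, near 3 SD of response in nonfluorescent compounds, cut at about 42% in these data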
MC4R ag barr: activates human MC4R beta-arrestin recruitment; AID 540308; U2OS MC4R beta-arrestin complementation, luminescence; percent of melanotan II response, DMSO zero; 0.98% of 360,000 active; P32245; activation, % at 8.9 µM;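 active means activation above a per-plate cutoff, the mean activation of sample wells on that plate plus 3 SD, cut at about 8% in these data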
MC4R antagonist: antagonists of human melanocortin 4 receptor (MC4R); MC4R-expressing cells, MTII-stimulated cAMP, LANCE TR-FRET; P32245; inhibition, % at 6.5 µM; 0.48% of 360,000 active;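 active means inhibition above its plate's cutoff, the mean of tested wells on that plate plus 3 SD, cut at about 29% in these data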;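 further: 0% = Melanotan II alone and 100% = Melanotan II plus saturating MCL0020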
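Assay system: U2OS-MC4R stable cell line; Also added: Melanotan II; Technique: Eu-cAMP/anti-cAMP TR-FRET, emission 671 nm; Times: 30-min compound, 1-h challenge, 1-h detection, room temperature.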
PfGluPho inh: PfG6PD (Plasmodium falciparum) enzyme inhibition | PfGluPho enzyme, NADPH resazurin-diaphorase fluorescence | inhibition, % at 20 µM | 0.78% of 350,000 active | AID 504690;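 active means inhibition reaching at least a set limit at 20 µM in the primary screen, cut at about 59% in these data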;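 further: 0% = DMSO wells with substrate and 100% = DMSO wells lacking glucose-6-phosphate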
ABHD5 PLIN5 conf: ABHD5-PLIN5 interaction inhibition, confirmed. shares compounds with ABHD5 PLIN5 PPI. biochemical ABHD5-PLIN5 interaction, luminescence. inhibition, % at 4 µM. 67% of 2,200 active. AID 651612; in the data active means inhibition above about 23%;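 further: 0% = DMSO vehicle wells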
HNF4 split-luc: active in HNF4 split-luciferase counter-screen for ABHD5-PLIN5 inhibitors; shares compounds with ABHD5 PLIN5 PPI; HNF4 dimerization, luminescence, biochemical; inhibition, % at 4 µM; 77% of 2,200 active;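 active means mean inhibition across replicate wells exceeding the computed hit threshold, cut at about 13% in these data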;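 further: light from luciferase halves that rejoin when HNF4 fusion proteins dimerize; 0% = DMSO only wells and the 100% control is not given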
Target sequence (P41235 whole entry, looked up, the tested form may be a part): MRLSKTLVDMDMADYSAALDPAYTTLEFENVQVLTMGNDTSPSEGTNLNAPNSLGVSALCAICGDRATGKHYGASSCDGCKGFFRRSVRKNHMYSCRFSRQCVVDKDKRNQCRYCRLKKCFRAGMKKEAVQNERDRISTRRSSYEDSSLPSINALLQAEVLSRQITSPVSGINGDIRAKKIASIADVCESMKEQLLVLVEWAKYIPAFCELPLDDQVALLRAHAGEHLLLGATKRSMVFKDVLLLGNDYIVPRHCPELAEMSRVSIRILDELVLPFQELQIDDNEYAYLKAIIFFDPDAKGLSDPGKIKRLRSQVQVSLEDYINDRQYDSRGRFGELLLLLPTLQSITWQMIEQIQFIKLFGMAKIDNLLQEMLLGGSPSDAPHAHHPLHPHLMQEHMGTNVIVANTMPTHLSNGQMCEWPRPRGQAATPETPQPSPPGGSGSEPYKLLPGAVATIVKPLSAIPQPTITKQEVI
Numbers without * were called inactive; . = no result given. Most compounds without a hit are left out; they make up all but 3% or so of the library.

SMILES	ABHD5 PLIN5 PPI	Beta2AR agonist	MC4R ag barr	MC4R antagonist	PfGluPho inh	ABHD5 PLIN5 conf	HNF4 split-luc
COc1cccc(-c2cnc3c(NC=O)cc(-c4ccccc4)cn23)c1	-4	.	3	-17	.	.	.
CN(C)CCCN(C(=O)CCOc1ccccc1)c1nc2ccc(F)cc2s1	32*	5	-4	-15	16	21	100*
COc1ccc(S(=O)(=O)N2CCOC2CNC(=O)C(=O)NCc2ccccn2)cc1C (configuration not stated)	-6	1	-2	-6	-6	.	.
O=C(Nc1ccc(OCc2ccccc2)cc1)c1ccccc1	-7	9	1	1	9	.	.
CC[C@@H](C)[C@@H]1CN([C@@H](CN2CCC[C@H]2CN2C(N)=NC[C@@H]2Cc2ccccc2)C(C)C)C(=N)N1CCCC1CCCC1	28*	1	0	14	11	10	5
O=C(OCc1nnc(-c2ccccc2)o1)c1ccc(Cl)cc1	-1	-1	1	14	-1	.	.
COc1ccc(C(C)=O)cc1COC(=O)c1cc(=O)c2ccccc2o1	7	4	1	2	-3	.	.
Cc1ccc(-c2ccc(C3C(C#N)=C(N)Oc4n[nH]c(C)c43)o2)cc1 (configuration not stated)	24*	17	-2	1	-10	26*	44*
N#C/C(=C\c1c(F)cccc1Cl)C(=O)NC1CC1	23*	13	-3	22	11	30*	21*
CC1Cc2ccccc2N1CC(=O)Nc1ccc(N2CCOCC2)cc1 (configuration not stated)	-4	-1	1	8	-12	.	.
O=c1c2ccccc2c(-c2cccc(C(F)(F)F)c2)nn1-c1ccccc1	-8	4	0	-1	16	.	.
CC(=O)Nc1ccc(S(=O)(=O)Oc2cccc(/C=C3\SC(N)=NC3=O)c2)cc1	28*	3	-2	12	9	35*	22*
O=C(O)c1c(NC(=O)c2cccc3ccccc23)sc2c1CCC2	2	6	2	15	10	.	.
CCn1c(C)c(C)c2cc(C(=O)NCCc3ccco3)ccc21	30*	16	0	-2	-1	10	16*
Cc1ccc(Cl)cc1NC(=O)C[n+]1ccc(Cc2ccc([N+](=O)[O-])cc2)cc1	24*	3	0	4	27	15	-2
O=S(=O)(c1cc(Cl)c(Cl)cc1Cl)N1CCN2CCCC2C1 (configuration not stated)	-7	-10	1	1	-6	.	.
COc1cc(/C=C2/C(=O)NN(c3ccc(Cl)cc3)C2=O)ccc1OC(=O)c1ccco1	-3	10	0	-3	-11	.	.
CCCCNC1C(CC)C(CCC)C(C#N)(C#N)C1(C#N)C#N (configuration not stated)	29*	21	-1	15	2	64*	53*
N#Cc1ccc(/C=C/C(=O)c2ccc3c(c2)OCO3)cc1	33*	6	-1	25	-21	88*	82*
COc1ccccc1/C=C/C=C1\Oc2c(ccc(O)c2CN(C)C)C1=O	21	15	1	6	-2	.	.
COc1ccc(CNCCC(c2ccc(OC(C)C)cc2)C(C)C)cc1OC (configuration not stated)	8	28	1	7	6	.	.
O=C(NCCc1ccccc1)C(=O)NC1CCCCC1	3	-1	0	16	-1	.	.
COc1cccc(C(=O)Nc2cccc(C(=O)NCC(C)C)c2)c1	-3	3	0	9	5	.	.
CCCCC[C@H](O)/C=C/C1C(=O)C=C[C@H]1C/C=C\CCCC(=O)OC (some centres not stated)	36*	9	-1	25	6	45*	61*
Cc1ccc2c(c1)c1c(n2CC(O)CN2CCCCCC2)CCCC1 (configuration not stated)	3	13	5	-4	-1	.	.
SMILES	ABHD5 PLIN5 PPI	Beta2AR agonist	MC4R ag barr	MC4R antagonist	PfGluPho inh	ABHD5 PLIN5 conf	HNF4 split-luc
CC(C)NC(=O)c1cc(-c2ccco2)nn1-c1ccc(Cl)cc1	36*	6	-2	9	33	42*	59*
O=C1CC(c2ccco2)Cc2nc(N3CCc4ccccc4C3)ncc21 (configuration not stated)	28*	8	0	1	32	20	23*
Cn1c(=O)c(Nc2ccc(O)cc2)c2c3c(cccc31)C(=O)c1ccccc1-2	25*	10	-1	-23	43	22*	20*
FC(F)(F)c1cccc(NC(=S)N(CCCN2CCCC2)Cc2cccn2Cc2ccc(Cl)cc2)c1	42*	20	2	16	2	12	-12
O=C(/C=C/c1ccc(Br)cc1)c1ccc(NC2=NCCCS2)cc1	89*	33	-7	-2	1	95*	84*
COc1cc2c(Cc3ccccc3)cncc2cc1O	13	1	0	-4	26	.	.
COc1ccc(/C=C2\CCC/C(=C\C=N\N(C)C)C2=O)cc1	36*	12	-6	3	12	36*	72*
Cc1ccc(C(=O)C2CCN(C(=S)NCCCOC(C)C)CC2)cc1	-1	9	1	6	-6	.	.
Cc1ccc2nc(-c3ccco3)c(CC3CCCCC3)n2c1	35*	.	.	.	.	17	22*
CC(=O)Nc1ccc(NC(=O)c2nc(S(=O)(=O)Cc3ccccc3)ncc2Cl)cc1	58*	14	-4	18	9	81*	94*
CCOC(=O)c1cnc(-c2ccccc2)nc1N1CCOCC1	1	-5	1	27	-15	.	.
COc1ccc(NC(=O)C2CCCN2S(=O)(=O)c2cccs2)c([N+](=O)[O-])c1 (configuration not stated)	-3	4	-2	16	2	.	.
CCCCN(C)CCNC(=O)CN1C(=O)CSc2ccc(S(=O)(=O)N3CCOCC3)cc21	3	-4	0	-1	5	.	.
Cc1ccc2nc(N(CCCN(C)C)C(=O)c3cc(-c4cccs4)nc4ccccc34)sc2c1	25*	18	9.2*	5	21	14	1
CC(c1nc2ccccc2[nH]1)n1c(=O)c(-c2ccco2)nc2ccccc21 (configuration not stated)	52*	.	.	.	.	41*	12
O=C(Cc1cccc([N+](=O)[O-])c1)Nc1ccc(C(=O)N2CCCCC2)cc1	25*	2	-3	-4	4	5	4
CC(C)CC(NC(=O)OCc1ccccc1)C(=O)NC(Cc1ccccc1)C(=O)CCl (configuration not stated)	24*	3	-1	17	24	88*	88*
COc1ccc(C2=NN(C(=O)COC(=O)c3ccc(S(C)(=O)=O)c([N+](=O)[O-])c3)C(c3ccco3)C2)cc1 (configuration not stated)	29*	22	-2	-17	8	51*	90*
C#CCN(C[C@@H]1[C@@H](OC(=O)NCCCCCC)[C@@H](OC(=O)NCCCCCC)Cn2c(=O)ccc(=O)n21)S(=O)(=O)c1ccc(C)cc1	34*	.	3	7	-59	56*	-4
COc1ccc(-n2c(O)c(/C=C3\C=Nc4ccccc43)c(=O)[nH]c2=O)cc1	31*	3	-3	-1	-1	11	24*
